Results: ChEMBL document CHEMBL2321684, “Novel hybrids of optically active ring-opened 3-n-butylphthalide derivative and isosorbide as potential anti-ischemic stroke agents” (J Med Chem, 2013)
The source made the active and inactive calls. The rule behind the calls is not given here.

How the values were obtained:
Rattus norvegicus [1] = test: Antiischemic activity in Sprague-Dawley rat assessed as reduction in middle cerebral artery occlusion-induced abnormal changes in brain at 340 mg/kg administered via gavage for 7 days prior to middle cerebral artery occlusion-challenge measured after 24 hrs by microscopic analysis; format: functional, organism-based; parameters: dose 340 mg/kg
How it was run: (§1)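 Male SD rats (280−320 g), n = 12 per group, dosed by gavage daily for 7 days in 0.5% CMC-Na vehicle. Sham animals received vehicle only. Two hours after the last dose, rats were anesthetized with chloral hydrate (300 mg/kg ip) and given MCAO for 2 h, then reperfused. Body temperature was held at 37 °C. All endpoints were read at 24 h post reperfusion.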

Rattus norvegicus [2] = test: Antiischemic activity in Sprague-Dawley rat assessed as reduction in middle cerebral artery occlusion-induced inflammatory infiltrates in brain at 340 mg/kg administered via gavage for 7 days prior to middle cerebral artery occlusion-challenge measured after 24 hrs by microscopic analysis; format: functional, organism-based; parameters: dose 340 mg/kg; how it was run: as §1
Rattus norvegicus [3] = test: Antiischemic activity in Sprague-Dawley rat assessed as reduction in middle cerebral artery occlusion-induced abnormal changes in brain at 80 mg/kg administered via gavage for 7 days prior to middle cerebral artery occlusion-challenge measured after 24 hrs by microscopic analysis; format: functional, organism-based; parameters: dose 80 mg/kg; how it was run: as §1
Rattus norvegicus [4] = test: Antiischemic activity in Sprague-Dawley rat assessed as reduction in middle cerebral artery occlusion-induced necrosis in neurons at 80 mg/kg administered via gavage for 7 days prior to middle cerebral artery occlusion-challenge measured after 24 hrs by microscopic analysis; format: functional, organism-based; parameters: dose 80 mg/kg; how it was run: as §1
Rattus norvegicus [5] = test: Antiischemic activity in Sprague-Dawley rat assessed as reduction in middle cerebral artery occlusion-induced water content in brain at 80 mg/kg administered via gavage for 7 days prior to middle cerebral artery occlusion-challenge measured after 24 hrs relative to control; format: functional, organism-based; parameters: dose 80 mg/kg; how it was run: as §1
Rattus norvegicus [6] = test: Antiischemic activity in Sprague-Dawley rat assessed as reduction in middle cerebral artery occlusion-induced neurological deficit scores at 340 mg/kg administered via gavage for 7 days prior to middle cerebral artery occlusion-challenge measured after 24 hrs relative to control; format: functional, organism-based; parameters: dose 340 mg/kg; how it was run: as §1
Rattus norvegicus [7] = test: Antiischemic activity in Sprague-Dawley rat assessed as reduction in middle cerebral artery occlusion-induced neurological deficit scores at 80 mg/kg administered via gavage for 7 days prior to middle cerebral artery occlusion-challenge measured after 24 hrs relative to control; format: functional, organism-based; parameters: dose 80 mg/kg; how it was run: as §1
[8] = Plasma concentration in ICR mouse at 680 mg/kg, po after 8 hrs by HPLC analysis; format: ADME, organism-based; parameters: dose 680 mg/kg, route oral
How it was run: (§2)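 Male ICR mice (30−35 g), n = 6 per time point, were given a single 680 mg/kg gavage dose and sacrificed at 0.5, 1, 2, 4 and 8 h. Brains were rinsed, weighed and homogenized in 3 volumes of saline. Plasma and homogenate were precipitated with 3 volumes of acetonitrile.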

[9] = Plasma concentration in ICR mouse at 680 mg/kg, po after 0.5 hrs by HPLC analysis; format: ADME, organism-based; parameters: dose 680 mg/kg, route oral; how it was run: as §2
[10] = Biodistribution in ICR mouse brain at 680 mg/kg, po after 8 hrs by HPLC analysis; format: ADME, organism-based; parameters: dose 680 mg/kg, route oral; conditions: read-out: Drug uptake; how it was run: as §2
[11] = Biodistribution in ICR mouse brain at 680 mg/kg, po after 4 hrs by HPLC analysis; format: ADME, organism-based; parameters: dose 680 mg/kg, route oral; conditions: read-out: Drug uptake; how it was run: as §2
[12] = Biodistribution in ICR mouse brain at 680 mg/kg, po after 2 hrs by HPLC analysis; format: ADME, organism-based; parameters: dose 680 mg/kg, route oral; conditions: read-out: Drug uptake; how it was run: as §2
[13] = Biodistribution in ICR mouse brain at 680 mg/kg, po after 0.5 hrs by HPLC analysis; format: ADME, organism-based; parameters: dose 680 mg/kg, route oral; conditions: read-out: Drug uptake; how it was run: as §2
[14] = Biodistribution in ICR mouse brain at 680 mg/kg, po after 1 hr by HPLC analysis; format: ADME, organism-based; parameters: dose 680 mg/kg, route oral; conditions: read-out: Drug uptake; how it was run: as §2
Rattus norvegicus [15] = test: Antithrombotic activity in Sprague-Dawley rat assessed as reduction in arteriovenous shunt-induced dry thrombus weight at 340 mg/kg, administered via gavage for 7 days prior to arteriovenous shunt-challenge measured up to 15 mins relative to control; format: functional, organism-based; parameters: dose 340 mg/kg
How it was run: (§3)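 Male SD rats (250−280 g), n = 12 per group, dosed by gavage daily for 7 days in 0.5% CMC-Na. Two hours after the last dose, rats were anesthetized with chloral hydrate (300 mg/kg ip). A saline-filled 14 cm polyethylene catheter holding a 6 cm silk thread linked the left jugular vein and right carotid artery for 15 min. The thrombus was then weighed wet and dry. Results are mean ± SD, analysed by ANOVA/Tukey.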

Rattus norvegicus [16] = test: Antithrombotic activity in Sprague-Dawley rat assessed as reduction in arteriovenous shunt-induced wet thrombus weight at 80 mg/kg, administered via gavage for 7 days prior to arteriovenous shunt-challenge measured up to 15 mins relative to control; format: functional, organism-based; parameters: dose 80 mg/kg; how it was run: as §3
Mus musculus = test: Antithrombotic activity in Swiss ICR mouse assessed as inhibition of collagen/adrenaline-induced acute systemic vascular thromboembolism at 160 mg/kg, po administered for 7 days prior to collagen/adrenaline-challenge measured up to 15 mins relative to control; format: functional, organism-based; parameters: dose 160 mg/kg
How it was run: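 Male Swiss ICR mice (30−35 g), n = 15 per group, dosed by gavage daily for 7 days in DMSO vehicle. Two hours after the last dose, mice received collagen (0.21 mg/kg) plus adrenaline (44.5 μg/kg) iv. Survival was monitored for 15 min and reported as % surviving.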

[17] = Stability in artificial intestinal juice assessed as compound remaining at pH 6.8 after 1 hr by HPLC analysis; format: physicochemical; conditions: simulated gi fluid, pH 6.8, 1 h
[18] = Stability in artificial intestinal juice assessed as compound remaining at pH 6.8 measured immediately by HPLC analysis; format: physicochemical; conditions: simulated gi fluid
[19] = Stability in artificial gastric juice assessed as compound remaining at pH 1.5 after 4 hr by HPLC analysis; format: physicochemical; conditions: simulated gi fluid, pH 1.5, 4 h
[20] = Stability in artificial gastric juice assessed as compound remaining at pH 1.5 after 1 hr by HPLC analysis; format: physicochemical; conditions: simulated gi fluid, pH 1.5, 1 h
[21] = Stability in artificial gastric juice assessed as compound remaining at pH 1.5 after 2 hr by HPLC analysis; format: physicochemical; conditions: simulated gi fluid, pH 1.5, 2 h
Platelet = test: Antiplatelet aggregation activity in rabbit platelets assessed as inhibition of ADP-induced platelet aggregation at 0.1 mM incubated for 5 mins prior to ADP-challenge measured within 5 mins by turbidimetric analysis; format: functional, cell-based; conditions: Oryctolagus cuniculus
How it was run: (§4)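 Rabbit carotid blood was citrated (3.8%, 9:1). PRP was adjusted with PPP to 400−450 × 10⁹ platelets/L. PRP was preincubated with compound or DMSO for 5 min at 37 °C, then aggregation was induced with ADP at 10 μM. Maximum aggregation rate was recorded over 5 min using Born's turbidimetry. Inhibition % was calculated versus vehicle; n = 6, mean ± SD.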

[22] = Antiplatelet aggregation activity in rabbit platelets assessed as inhibition of ADP-induced platelet aggregation at 1 mM incubated for 5 mins prior to ADP-challenge measured within 5 mins by Born's turbidimetric analysis relative to control; format: functional; conditions: Oryctolagus cuniculus; how it was run: as §4
[23] = Antiplatelet aggregation activity in rabbit platelets assessed as inhibition of arachidonic acid-induced platelet aggregation incubated for 5 mins prior to arachidonic acid-challenge measured within 5 mins by Born's turbidimetric analysis; format: functional, cell-based; conditions: Oryctolagus cuniculus
How it was run: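 Rabbit citrated PRP was adjusted to 400−450 × 10⁹ platelets/L and preincubated for 5 min at 37 °C with vehicle DMSO or compound at 0.1−1.6 mM (at least five concentrations). Aggregation was induced with arachidonic acid (0.33 mM, per the methods text). Maximum aggregation rate was recorded over 5 min by Born's turbidimetry, and IC₅₀ was derived from inhibition versus vehicle (mean ± SD).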

[24] = Antiplatelet aggregation activity in rabbit platelets assessed as inhibition of ADP-induced platelet aggregation incubated for 5 mins prior to ADP-challenge measured within 5 mins by Born's turbidimetric analysis; format: functional, cell-based; conditions: Oryctolagus cuniculus

**Q.** What does the source list for `CCCC[C@H](OC(=O)CN1CCN(C)CC1)c1ccccc1C(=O)O[C@H]1CO[C@H]2[C@@H]1OC[C@H]2OC(=O)c1ccccc1[C@H](CCCC)OC(=O)CN1CCN(C)CC1`?
**A.** Activity (Rattus norvegicus [1]): Active; Activity (Rattus norvegicus [2]): Active; Activity (Rattus norvegicus [3]): Active; Activity (Rattus norvegicus [4]): Active; Activity (Rattus norvegicus [5]): Active; Activity (Rattus norvegicus [6]): Active; Activity (Rattus norvegicus [7]): Active; concentration at 8 h [8]: 69.7 ng/mL; concentration at 0.5 h [9]: 320 ng/mL; concentration at 8 h [10]: 16.7 ng/mL; concentration at 4 h [11]: 54.3 ng/mL; concentration at 2 h [12]: 174 ng/mL; concentration at 0.5 h [13]: 408 ng/mL; concentration at 1 h [14]: 260 ng/mL; Activity (Rattus norvegicus [15]): Active; Activity (Rattus norvegicus [16]): Active; Activity (Mus musculus): Active; Stability [17]: 4.86 µM; Stability [18]: 4.97 µM; Stability [19]: 4.79 µM; Stability [20]: 4.89 µM; Stability [21]: 5 µM; inhibition (Platelet): Active; inhibition at 1000 µM [22]: 50.1%; IC50 [23]: 50 µM; IC50 [24]: 70 µM
